From ChEMBL document CHEMBL1150643, “Bioactive constituents of Cedrelopsis microfoliata” (J Nat Prod, 2002)
In brackets after ≈: the same amount, converted by molar mass.

What was measured:
[1] = Superoxide scavenging activity by chemiluminescence assay
Summary of the method: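 Cell-free xanthine oxidase system in PBS pH 7.4 with a serial dilution of sample. Added hypoxanthine (final 1 mM), lucigenin (0.1 mM), and either buffer or SOD (10 U/mL); started with xanthine oxidase (10 mU/mL). Chemiluminescence read each minute for 15 min. Activity taken from the SOD-inhibitable signal. Uric acid formation at 290 nm checked for direct xanthine oxidase effects.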

[2] = Inhibition of luminol-induced chemiluminescence of reactive oxygen metabolites in opsonized zymosan-induced human PMNC by chemiluminescence assay; assay type: functional
Summary of the method: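 PMNs from buffy coats of healthy volunteers, isolated on Ficoll-Hypaque and suspended in HBSS. Cells were mixed with a dilution range of sample plus luminol (0.1 mM), then activated with human-serum-opsonized zymosan (0.8 mg/mL). Luminescence read every 2 min over 30 min. Inhibition calculated from maximum peak levels against a control of cells, luminol and buffer.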

[3] = target: Estrogen receptor beta (Homo sapiens) (UniProt Q92731); test: Agonist activity at ERbeta expressed in human HEK293 cells assessed as induction of estrogenic response at 10 to 100 ug/mL by luciferase reporter gene assay relative to 17beta estradiol; assay type: functional, cell-based
Chain of Estrogen receptor beta (Homo sapiens) (Q92731 whole entry): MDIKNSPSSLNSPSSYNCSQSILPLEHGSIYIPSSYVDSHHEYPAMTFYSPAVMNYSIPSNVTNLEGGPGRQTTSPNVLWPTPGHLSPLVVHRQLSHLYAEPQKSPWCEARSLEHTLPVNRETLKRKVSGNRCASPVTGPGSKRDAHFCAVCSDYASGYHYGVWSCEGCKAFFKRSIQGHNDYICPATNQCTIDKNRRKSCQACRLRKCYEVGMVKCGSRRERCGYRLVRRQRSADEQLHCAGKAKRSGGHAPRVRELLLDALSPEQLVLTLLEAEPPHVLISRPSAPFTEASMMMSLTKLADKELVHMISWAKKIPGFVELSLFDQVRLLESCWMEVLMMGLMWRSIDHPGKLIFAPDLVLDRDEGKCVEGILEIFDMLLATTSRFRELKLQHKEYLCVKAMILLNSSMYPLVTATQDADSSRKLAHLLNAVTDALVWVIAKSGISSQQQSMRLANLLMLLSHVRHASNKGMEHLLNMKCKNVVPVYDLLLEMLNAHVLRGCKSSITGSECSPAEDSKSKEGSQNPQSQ

[4] = target: T1, Estrogen receptor (Homo sapiens) (UniProt P03372); test: Agonist activity at ERalpha expressed in human HEK293 cells assessed as induction of estrogenic response at 10 to 100 ug/mL by luciferase reporter gene assay relative to 17beta estradiol; assay type: functional, cell-based
T1 sequence (whole entry): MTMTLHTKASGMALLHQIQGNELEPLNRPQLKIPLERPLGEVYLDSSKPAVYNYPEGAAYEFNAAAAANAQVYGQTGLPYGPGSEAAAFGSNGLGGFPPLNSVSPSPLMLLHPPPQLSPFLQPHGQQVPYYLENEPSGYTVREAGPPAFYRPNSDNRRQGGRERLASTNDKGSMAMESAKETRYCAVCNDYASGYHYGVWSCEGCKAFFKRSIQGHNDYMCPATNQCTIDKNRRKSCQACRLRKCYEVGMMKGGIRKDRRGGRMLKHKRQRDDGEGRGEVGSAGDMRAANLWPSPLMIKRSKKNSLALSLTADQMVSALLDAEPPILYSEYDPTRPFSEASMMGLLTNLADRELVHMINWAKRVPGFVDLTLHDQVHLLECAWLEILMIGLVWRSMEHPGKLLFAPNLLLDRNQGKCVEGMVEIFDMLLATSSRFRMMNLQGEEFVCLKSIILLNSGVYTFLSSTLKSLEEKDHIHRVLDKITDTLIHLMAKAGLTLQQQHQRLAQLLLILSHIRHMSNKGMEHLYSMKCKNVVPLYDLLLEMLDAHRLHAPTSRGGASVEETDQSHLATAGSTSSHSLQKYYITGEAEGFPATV

Row | Structure (SMILES) | IC50 [1] [µg/mL] | IC50 [2] [µg/mL] | Activity [3] [%] | Activity [4] [%]
1 | CO[C@]1(CC=C(C)C)C(=O)[C@@](O)(C(=O)/C=C/c2ccccc2)C(=O)C(CC=C(C)C)=C1O [MICROFOLIAN] | 3 (≈ 6.84 µM) | 4 | – | –
2 | CC1(C)C=Cc2c(c(O)cc3oc(=O)ccc23)O1 [CEDRECOUMARIN A] | 0.2 (≈ 0.819 µM) | 13 | 20 | 20
3 | COc1c(O)c(CC=C(C)C)c(O)c2c1O[C@@H](c1ccccc1)CC2=O | – | – | 20 | 20
4 | COc1c(O)c(CC=C(C)C)c2c(c1O)C(=O)C[C@@H](c1ccccc1)O2 [AGRANDOL] | 3 (≈ 8.46 µM) | 3.2 | 20 | 20
